Columns and labels:
hERG (KCNH2) = hERG (KCNH2) (Homo sapiens, UniProt Q12809); experiment: (§1) Inhibition of human ERG in L929 cells at 10 uM by whole cell patch-clamp assay; conditions: human
Histamine H1 receptor = Histamine H1 receptor (Homo sapiens, UniProt P35367); experiment: Displacement of [3H]pyrilamine from human recombinant histamine H1 receptor expressed in CHO cell by Betaplate scintillation counting; assay type: cell-based
[1] = molecular target: T1, Voltage-gated inwardly rectifying potassium channel KCNH2 (Homo sapiens, UniProt Q12809); experiment: Inhibition of human ERG in L929 cells by whole cell patch-clamp assay
T1 sequence (Q12809 whole entry): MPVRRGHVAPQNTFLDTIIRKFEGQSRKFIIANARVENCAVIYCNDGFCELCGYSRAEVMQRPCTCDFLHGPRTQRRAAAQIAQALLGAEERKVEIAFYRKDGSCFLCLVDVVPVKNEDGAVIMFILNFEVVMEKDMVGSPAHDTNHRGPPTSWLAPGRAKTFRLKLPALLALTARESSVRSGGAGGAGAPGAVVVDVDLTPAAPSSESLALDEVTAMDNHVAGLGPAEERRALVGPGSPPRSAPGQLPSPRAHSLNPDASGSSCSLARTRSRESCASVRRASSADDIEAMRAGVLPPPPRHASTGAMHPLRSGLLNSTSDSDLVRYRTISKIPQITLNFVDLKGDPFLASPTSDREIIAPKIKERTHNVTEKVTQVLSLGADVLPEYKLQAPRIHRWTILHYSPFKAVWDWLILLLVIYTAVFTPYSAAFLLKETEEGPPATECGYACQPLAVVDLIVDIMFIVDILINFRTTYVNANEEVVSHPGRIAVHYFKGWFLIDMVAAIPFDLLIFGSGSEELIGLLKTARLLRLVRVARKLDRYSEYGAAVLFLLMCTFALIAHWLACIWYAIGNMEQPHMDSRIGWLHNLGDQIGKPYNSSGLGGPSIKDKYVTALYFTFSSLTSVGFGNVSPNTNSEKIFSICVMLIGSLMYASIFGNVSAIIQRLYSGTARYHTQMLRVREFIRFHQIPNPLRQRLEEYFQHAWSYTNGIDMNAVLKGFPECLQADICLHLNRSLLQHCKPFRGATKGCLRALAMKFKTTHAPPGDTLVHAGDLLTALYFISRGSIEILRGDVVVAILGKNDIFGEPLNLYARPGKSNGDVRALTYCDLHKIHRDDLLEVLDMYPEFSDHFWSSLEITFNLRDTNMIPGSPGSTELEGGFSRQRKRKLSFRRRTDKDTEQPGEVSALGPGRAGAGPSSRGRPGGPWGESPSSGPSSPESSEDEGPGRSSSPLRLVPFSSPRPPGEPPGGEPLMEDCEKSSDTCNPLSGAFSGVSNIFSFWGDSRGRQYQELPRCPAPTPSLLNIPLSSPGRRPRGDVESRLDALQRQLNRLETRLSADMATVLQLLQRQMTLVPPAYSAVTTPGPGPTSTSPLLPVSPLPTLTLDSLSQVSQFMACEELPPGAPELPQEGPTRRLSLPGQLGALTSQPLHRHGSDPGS

Cavia porcellus [2] = experiment: Antihistamine activity in iv dosed Hartley guinea pig assessed as inhibition of histamine-induced bronchoconstriction pretreated before histamine challenge; assay type: functional
Procedure, shortened: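 Guinea pig in vivo antihistamine test; potency is reported as an ED50 in mg/kg.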

Cavia porcellus [3] = experiment: Cardiovascular toxicity in iv dosed Hartley guinea pig QTc prolongation after 30 mins by ECG; assay type: organism-based; conditions: in vivo, 0.5 h
Procedure, shortened: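 Guinea pig in vivo QTc test; potency is reported as the minimum effective dose (MED) in mg/kg.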

[4] = molecular target: T1, Voltage-gated inwardly rectifying potassium channel KCNH2; experiment: as §1
Cavia porcellus [5] = experiment: Cardiovascular toxicity in Hartley guinea pig assessed as QTc prolongation at 50 mg/kg, iv after 30 mins by ECG; assay type: organism-based; parameters: dose 50 mg/kg, route intravenous; conditions: in vivo, 0.5 h
Cavia porcellus [6] = experiment: Cardiovascular toxicity in Hartley guinea pig assessed as QTc prolongation at 100 mg/kg, iv after 30 mins by ECG; assay type: organism-based; parameters: dose 100 mg/kg, route intravenous; conditions: in vivo, 0.5 h
[7] = L929 cells expressing human ERG

Chain of hERG (KCNH2) (Q12809 whole entry): as above
Chain of Histamine H1 receptor (P35367 whole entry): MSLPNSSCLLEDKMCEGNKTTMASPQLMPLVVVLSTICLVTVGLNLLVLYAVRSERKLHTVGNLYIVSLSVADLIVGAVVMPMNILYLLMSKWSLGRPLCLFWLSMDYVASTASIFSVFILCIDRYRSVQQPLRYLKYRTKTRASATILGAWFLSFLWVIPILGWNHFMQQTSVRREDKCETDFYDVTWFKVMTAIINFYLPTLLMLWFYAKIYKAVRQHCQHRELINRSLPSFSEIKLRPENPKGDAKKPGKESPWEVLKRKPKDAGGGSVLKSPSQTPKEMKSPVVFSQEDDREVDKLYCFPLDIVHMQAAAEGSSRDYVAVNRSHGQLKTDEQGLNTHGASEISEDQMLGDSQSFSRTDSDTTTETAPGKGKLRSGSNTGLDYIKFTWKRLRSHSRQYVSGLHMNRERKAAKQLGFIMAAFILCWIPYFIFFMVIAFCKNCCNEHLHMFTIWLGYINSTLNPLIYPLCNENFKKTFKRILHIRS

| Structure (SMILES) | inhibition at 10 µM (hERG (KCNH2); [7]) | Ki (Histamine H1 receptor; read-out: Ki) | other results |
| --- | --- | --- | --- |
| COC(=O)c1ccc(CCCCN2CCC(C(O)(c3ccccc3)c3ccccc3)CC2)cc1 | 100% | 0.02 µM | – |
| O=C(O)c1ccc(CCCCN2CCC(C(O)(c3ccccc3)c3ccccc3)CC2)cc1 | – | 0.203 µM | IC50 [1]: 11 µM; ED50 (Cavia porcellus [2]): 0.1 mg/kg; MED (Cavia porcellus [3]): Not Active; IC50 [4]: 11 µM; inhibition at 10 µM (hERG (KCNH2); l929): 56%; MED (Cavia porcellus [5]): > 50 mg/kg |
| Cc1ccc(CCCN2CCC(C(O)(c3ccccc3)c3ccccc3)CC2)cc1 | – | 0.155 µM | – |
| Cc1ccc(CCCCN2CCC(CO)CC2)cc1 | 54% | – | Ki (Histamine H1 receptor; cho): Not Active |
| Cc1ccc(CCCCC2CCC(C(O)(c3ccccc3)c3ccccc3)CC2)cc1 (stereo not given) | 35% | – | Ki (Histamine H1 receptor; cho): Not Active |
| Cc1ccc(CCCCN2CCCCC2)cc1 | 71% | 3.2 µM | – |
| CC1CCC(CCCCN2CCC(C(O)(c3ccccc3)c3ccccc3)CC2)CC1 (stereo not given) | 85% | 0.061 µM | – |
| Cc1ccc(CCCCN2CCC(C(O)(c3ccccc3)c3ccccc3)CC2)cc1 | – | 0.039 µM | ED50 (Cavia porcellus [2]): 0.9 mg/kg; MED (Cavia porcellus [3]): 0.1 mg/kg |
| Cc1ccc(CN2CCC(C(O)(c3ccccc3)c3ccccc3)CC2)cc1 | 100% | 0.016 µM | – |
| Cc1ccc(CCN2CCC(C(O)(c3ccccc3)c3ccccc3)CC2)cc1 | 100% | 0.064 µM | – |
| Cc1ccc(CCCC(=O)N2CCC(C(O)(c3ccccc3)c3ccccc3)CC2)cc1 | 11% | – | Ki (Histamine H1 receptor; cho): Not Active |
| Cc1ccc(CCCCN2CCC(C(O)c3ccccc3)CC2)cc1 (stereo not given) | 97% | 0.121 µM | – |
| CC(C)(C(=O)O)c1ccc(C(O)CCCN2CCC(C(O)(c3ccccc3)c3ccccc3)CC2)cc1 (racemic) [FEXOFENADINE] | – | – | MED (Cavia porcellus [6]): > 100 mg/kg; ED50 (Cavia porcellus [2]): 0.08 mg/kg; MED (Cavia porcellus [3]): Not Active |
| CC(C)(C)c1ccc(C(O)CCCN2CCC(C(O)(c3ccccc3)c3ccccc3)CC2)cc1 (racemic) [TERFENADINE] | – | – | ED50 (Cavia porcellus [2]): 0.8 mg/kg; MED (Cavia porcellus [3]): 0.03 mg/kg |
| OC(c1ccccc1)(c1ccccc1)C1CCNCC1 [AZACYCLONOL] | – | 0.659 µM | – |

Source: ChEMBL document CHEMBL1155359 (Bioorg Med Chem Lett, 2009)
